# From PubChem BioAssay
# Shown are actives, neighbours in structure and some others; about 2.4% of the full set was active somewhere.
# M18AAP inhibitor: blocks P. falciparum M18 aspartyl aminopeptidase | inhibition, % at 7.35 µM | 1.2% of 290,000 active | AID 1822 | recombinant PfM18AAP, H-Glu-NHMec fluorogenic cleavage;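 active = inhibition above the campaign mean inhibition over all tested compounds plus 3 SD, cut at about 28% in these data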;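 note: 0% = plate median of test compound wells and 100% = 2 mM ZnCl2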
# VIM-2 inhibitor: blocks Pseudomonas aeruginosa VIM-2 metallo-beta-lactamase; 0.89% of 290,000 active; inhibition, % at 5.6 µM; purified VIM-2, nitrocefin hydrolysis, epi-absorbance fluorescence; AID 1527;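 active = inhibition above the mean of all tested compounds plus 3 SD, cutoff set per screening run, cut at about 7.5% in these data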;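 note: red hydrolysis product quenches plate fluorescence so inhibitors raise well fluorescence; 0% = enzyme with DMSO and 100% = DMSO without enzyme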
# IMP-1 inh: blocks Pseudomonas aeruginosa IMP-1 metallo-beta-lactamase. purified IMP-1, nitrocefin hydrolysis, epi-absorbance fluorescence. inhibition, % at 5.6 µM. 0.45% of 290,000 active. AID 1556;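 active = inhibition above the mean plus 3 SD of all compounds in the same screening run, cut at about 4.5% in these data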;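 note: 0% = IMP-1 with DMSO and 100% = DMSO wells lacking enzyme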
#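 System – purified recombinant IMP-1 beta-lactamase · Input – IMP-1 dispensed at 0.2 nM · Timing – 15 min preincubation plus 25 min reaction at 25 °C · Signal – Epi-absorbance fluorescence, 480 nm excitation, 530 nm emission · Measure – percent IMP-1 inhibition derived from blank-referenced optical density · Controls – Enzyme-plus-DMSO low control, enzyme-free DMSO high control · Replication – singlicate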
# HGIII-sPLA2 inh: Blocks human group III sPLA2 activity; 0.56% of 370,000 active; QFRET BODIPY PC-A2 liposome hydrolysis, fluorescence; inhibition, % at 12.2 µM; Q9NZ20;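 active = inhibition above mean plus 3 SD of compounds lying within the high and low control bounds, cut at about 19% in these data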;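 note: 0% = median of test compound wells and 100% = no enzyme DMSO wells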
# Target sequence (Q9NZ20 whole entry, looked up): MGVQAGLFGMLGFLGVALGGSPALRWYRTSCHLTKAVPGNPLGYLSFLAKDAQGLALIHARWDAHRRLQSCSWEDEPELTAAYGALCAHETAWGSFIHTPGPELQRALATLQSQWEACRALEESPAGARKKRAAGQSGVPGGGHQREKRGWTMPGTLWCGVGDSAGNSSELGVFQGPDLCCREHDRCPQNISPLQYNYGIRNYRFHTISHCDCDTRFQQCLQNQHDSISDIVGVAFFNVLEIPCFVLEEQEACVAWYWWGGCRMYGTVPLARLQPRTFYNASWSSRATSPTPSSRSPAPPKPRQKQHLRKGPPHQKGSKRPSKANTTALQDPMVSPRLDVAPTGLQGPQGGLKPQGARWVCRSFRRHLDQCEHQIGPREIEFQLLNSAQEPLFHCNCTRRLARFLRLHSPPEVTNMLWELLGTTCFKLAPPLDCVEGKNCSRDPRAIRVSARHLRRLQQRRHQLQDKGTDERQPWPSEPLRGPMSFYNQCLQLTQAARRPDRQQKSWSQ
# hGIII sPLA2 conf: human GIII-sPLA2 inhibition, confirmation. AID 743280. recombinant hGIII-sPLA2, BODIPY PC-A2 QFRET fluorescence. 34% of 2,000 active. shares compounds with HGIII-sPLA2 inh. inhibition, % at 12.2 µM;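 active = mean inhibition across triplicates above the hit cutoff set in the earlier primary screen, cut at about 19% in these data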;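 note: 0% = enzyme with DMSO and 100% = DMSO wells lacking enzyme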
# BODIPY interf: 535nm fluorescence interference, HGIII-sPLA2 counter-screen. shares compounds with HGIII-sPLA2 inh. BODIPY FL product fluorescence interference, QFRET. inhibition, % at 12.2 µM. 8.5% of 2,000 active;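 active = average inhibition above the solvent-only control mean plus 3 SD, cut at about 6% in these data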;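 note: 0% = DMSO with substrate plus product and 100% = DMSO with substrate alone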
# Starred values were filed as active, the others as inactive; . = no result given.
SMILES,M18AAP inhibitor,VIM-2 inhibitor,IMP-1 inh,HGIII-sPLA2 inh,hGIII sPLA2 conf,BODIPY interf
c1csc(-c2nnc(NC3CCCCC3)c3ccccc23)c1,1,-1,-3,21*,0,-11
COC(=O)c1sccc1NC(=S)Nc1cccc(F)c1,-3,-2,-3,19*,5,1
CCOC(=O)[C@@]12CCC3=C1N(CCC3)C(=O)[C@H](CC(=O)NCc1ccc(C)o1)C2,.,.,.,-7,.,.
O=C(COc1ccc(Br)cc1)NNC(=S)NC(=O)c1ccccc1[N+](=O)[O-],16,-1,-3,23*,43*,-15
Cc1ccc(NC(=O)NNC(=O)c2cc3ccccc3cc2O)cc1,15,0,-2,27*,15,-4
Oc1c(C(Nc2ccccn2)c2cccnc2)cc(Cl)c2cccnc12 (centres undefined),-2,-2,-3,22*,22*,-12
CCNc1nc(NCC)nc(N/N=C/c2ccc(N(C)C)cc2)n1,7,-1,-2,8,.,.
O=C(Nc1ccccc1-c1ccccc1)C1CCCC1,-3,-2,-2,20*,-2,-8
Cc1ccc(C)c(OCc2n[nH]c(=S)o2)c1,8,-3,-3,24*,18,1
CCCn1c(O)c(N=NC(=O)c2ccco2)c2ccccc21,3,1,-2,21*,-1,-6
CCCCCCCCN1C(=O)[C@@H](CC(=O)NCC23CC4CC(CC(C4)C2)C3)C[C@@]2(C(=O)OC)C1=C[C@H](C(C)(C)C)O[C@@H]2C,.,.,.,21*,-17,-16
C/C(=N/NC(=O)CN(c1ccccc1)S(=O)(=O)c1ccccc1)c1ccccc1O,12,-1,1,24*,15,-6
CC1(c2nnnn2-c2ccc3ccccc3c2)CSCC(=O)N1C1CC1 (centres undefined),.,.,.,-1,.,.
COc1ccc(N2CCN(C(c3cccs3)C(C)NC(=O)c3ccc4c(c3)OCO4)CC2)cc1 (centres undefined),2,-1,-4,22*,2,-14
O=c1oc2ccccc2nc1/C=C(\O)c1ccccc1,21,-2,-1,7,.,.
CC(C)c1cc(Cn2c3ccccc3c(=O)n2C(C)Cn2cc(-c3ccc(C(C)(C)C)cc3)nn2)on1 (centres undefined),.,.,.,6,.,.
O=S(=O)(O)c1nc2ccccc2n1Cc1ccccc1,-3,-2,-3,20*,1,-3
O=C1CCC2(CCCCC2)N1,.,.,.,-1,.,.
CN1CCC[C@@H]1CCNC(=O)c1cccc2c1C(=O)c1ccc(N3CCCC3)cc1S2(=O)=O,.,.,.,78*,-21,-31
Cc1ccc(-n2c(-c3ccccc3)c[nH]c2=S)cc1,16,-1,-2,20*,27*,2
O=C(NC(=S)NNC(=O)c1ccccc1O)c1ccc(F)cc1,28,0,-6,35*,31*,0
COC(=O)C[C@H]1CC[C@@H]2[C@@H](COc3ccc(NC(=O)c4ccno4)cc3C(=O)N2C)O1,.,.,.,20*,5,-3
CCOC(=O)N1C(=O)C[C@](Sc2ccc(OC)cc2)(C(=O)N(C)C)[C@H]1c1ccc(OC)cc1,.,.,.,3,.,.
CCCCn1c(SCc2nc(N)nc(N3CCCCC3)n2)nc2c1c(=O)n(C)c(=O)n2C,0,0,-1,21*,4,-32
C/C(=N\NC(=S)NCCc1ccccc1)c1ccc(Cl)cc1Cl,3,-3,-2,6,.,.
SMILES,M18AAP inhibitor,VIM-2 inhibitor,IMP-1 inh,HGIII-sPLA2 inh,hGIII sPLA2 conf,BODIPY interf
COc1ccc(/C=N/N2CCN(c3ccccc3OC)CC2)cc1OC,0,-3,-2,2,.,.
Cc1ccc(OCCN2CCN(C)CC2)c([N+](=O)[O-])c1,8,1,-6,22*,-1,-5
Cn1nnc(NC(=O)c2ccc([N+](=O)[O-])cc2Cl)n1,3,-3,-3,0,.,.
NC(=S)N/N=C1\CCSc2ccc(Cl)cc21,0,-2,-3,30*,15,-6
O=C(COC(=O)c1ccccc1[N+](=O)[O-])NC(=O)c1ccccc1,.,.,.,21*,0,-6
COc1ccc2c(c1)cc(C(=O)N/N=C/c1c(O)c(C(=O)O)cc3ccccc13)n2C,2,0,0,19*,17,2
O=C(N/N=C/c1ccc2c(c1)OCO2)c1ccc(Br)o1,-3,-4,-3,19*,1,-6
CCOc1ccc(OCC)c(Nc2cc(C)nc3nc(C)nn23)c1,-7,3,-3,-5,.,.
N=C(N)SCc1ccc(Cl)cc1Cl,-3,-3,0,39*,1,-8
COc1ccccc1CC(=O)N1CCCC1,9,-4,-1,-2,.,.
CC(C)(C)OC(=O)NCCCCCNC(=O)c1[nH]cnc1C(=O)NC1CCN(C(=O)OC(C)(C)C)CC1,.,.,.,-8,.,.
CCCC[C@H]1C2CC(OC(=O)Nc3ccc4c(c3)OCO4)C(C2)[C@H]2CCCCN21 (some centres undefined),.,.,.,7,.,.
CN(C)c1ccc(NC(=O)Nc2ccc3c(c2)nnn3C)cc1,-23,-2,-4,19*,7,-4
O=C(NC(=S)Nc1ccc(N2CCCC2)cc1)c1ccccc1[N+](=O)[O-],0,-1,-4,23*,18,-1
Cc1cccc(C(=O)NNC(=S)NC(=O)c2cccs2)c1,-7,-1,-3,28*,27*,4
Nc1cc(S(=O)(=O)Nc2cc(Cl)ccc2Cl)ccc1N1CCCC1,16,3,1,5,.,.
FC(F)(F)c1cccc(N2CCN(C3CC4CCC3C4)CC2)c1 (centres undefined),2,-2,2,20*,15,-11
CC1(C(=O)NS(=O)(=O)c2cccs2)CCN1C(=O)C1CCCCC1 (centres undefined),.,.,.,-1,.,.
CCOc1ccccc1Nc1nnc(SCC(=O)NC2CC2)s1,.,.,.,3,.,.
Cc1onc(-c2ccccc2)c1C(=O)NC(=S)NNC(=O)c1ccc(O)cc1O,30*,-3,-3,23*,23*,3
O=C(NCCc1ccccc1)OCc1cn(Cc2cccc(F)c2F)nn1,.,.,.,-1,.,.
CN(Cc1ccccc1)C(=O)c1ccc(NC(=O)Cc2ccc(NC(=O)C3CCCN(C(=O)C4CCCC4)C3)cc2)cc1 (centres undefined),.,.,.,-35,.,.
Cc1ccc(/C(O)=C2/C(=O)C(=O)OC2c2ccc(Cl)cc2)cc1 (centres undefined),4,2,0,7,.,.
CCOc1ccc(CNC2CCCCCCC2)cc1OC,0,-1,-3,9,.,.
CCC(C)[C@H](NC(=O)N1CCCCC1)C(=O)OC (some centres undefined),-1,-3,-2,23*,0,-4
O=C(CN1C(=O)S/C(=C\c2ccccc2)C1=O)NNC(=O)c1ccccc1O,-3,-1,0,23*,16,3
CN1CCN(CC(O)COc2ccc(OCC(O)CN3CCN(C)CC3)cc2)CC1 (centres undefined),7,-1,1,0,.,.
